# Published values pooled from the literature.
# Lines come from different studies, so protocols differ.
# Target: Casein kinase I isoform gamma-3 (CSNK1G3, Homo sapiens, UniProt Q9Y6M4)
Structure (SMILES),test,setting,endpoint,value
O=c1[nH]c2ccccc2n1C1CCN(Cc2ccc(-c3[nH]c4cc5ncnc5cc4nc3-c3ccccc3)cc2)CC1,cell-free assay,0.5 µM,remaining signal,96.5%
Cn1cncc1[C@@](O)(COc1ccc(C#N)cc1-c1ccc(OC(F)(F)F)cc1)c1ccc(C#N)cc1,"cell-free assay, competition with immobilised ligand",1 µM,remaining binding,100%
CC(C)(C)c1cc(C=C(C#N)C#N)cc(Br)c1O,"enzyme activity, inhibitor",0.5 µM,remaining activity,85.8%
N#CC1(c2ccccn2)CCN(Cc2cc(C(=O)O)c(=O)n3ccccc23)CC1,"cell-free assay, competition with immobilised ligand",1 µM,remaining binding,93%
Cn1cc(-c2cc(F)cc(N3CCn4c(cc5c4CCCC5)C3=O)c2CO)cc(Nc2ccc(N3CCN(C4COC4)CC3)cn2)c1=O,"enzyme activity, inhibitor",0.1 µM,inhibition,7%
Cc1nn(C)cc1-c1nc2c(N3CCN(Cc4ccc(Cl)cc4)CC3)c(Cl)cnc2[nH]1,"binding, competition with immobilised ligand",1 µM,remaining binding,100%
COc1cc(Nc2ncc(F)c(Nc3ccc4c(n3)NC(=O)C(C)(C)O4)n2)cc(OC)c1OC,"binding, competition with immobilised ligand",10 µM,inhibition,0%
Cn1cc(-c2cccc(N3CCc4c(sc5c4CC(C)(C)C5)C3=O)c2CO)cc(Nc2ccncn2)c1=O,"enzyme activity, inhibitor",1 µM,inhibition,-1%
COc1ncccc1-c1cnn2ccc(N3CCN(C(=O)OC(C)C)CC3)nc12,"binding, competition with immobilised ligand",1 µM,remaining binding,92%
